The results in this text go back to ChEMBL document CHEMBL1137451, “Synthesis and evaluation of antifungal properties of a series of the novel 2-amino-5-oxo-4-phenyl-5,6,7,8-tetrahydroquinoline-3-carbonitrile and its analogues” (Bioorg Med Chem, 2007).

A word on the inhibition: it is how much of the control response was suppressed. A low value points to little suppression.

Experiment [1] concerns Fusarium oxysporum. In words: Antifungal activity against Fusarium oxysporum 1 at 60 ug/disc after 24 hrs by disc diffusion method. It counts as functional. The following applies: for zone of inhibition at 60 µg/disc: read-out: IZ. Put shortly: (§1)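 Yeast suspensions (C. albicans strains 1, 2) and mycelial suspensions (F. oxysporum strains 1, 2; Mucor sp.) spread on YPG (0.3% yeast extract, 0.5% peptone, 1% glucose) or PDA agar. Compound applied on filter-paper discs at the stated amount; 28 °C, 24 h. Read-out is inhibition zone diameter. Controls: 50% v/v DMSO vehicle, cycloheximide, amphotericin B.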

In experiment [2] the test system is Candida albicans. As to the kind of experiment: Antifungal activity against Candida albicans 2 at 60 ug/disc after 24 hrs by disc diffusion method. Particulars: read-out: IZ. It counts as functional. Put shortly:
as §1
(A growth-free zone around the sample is the usual read-out of agar diffusion tests.)

In experiment [3] the test system is Mucor. As to the kind of experiment: Antifungal activity against Mucor at 100 ug/disc after 24 hrs by disc diffusion method. It counts as functional. Summed up:
as §1

Experiment [4] has as its system Benjaminiella poitrasii. As to the kind of experiment: Inhibition of Benjaminiella poitrasii chitin synthase at 4 ug/mL. Put shortly:
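Chitin synthase from Benjaminiella poitrasii measured with and without compound at 4 µg/ml, using a non-radioactive chitin synthase assay. Nikkomycin Z used as reference.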

For experiment [5], the system named is Candida albicans. As to the kind of experiment: Antifungal activity against Candida albicans 1 after 24 hrs by disc diffusion method. The class given is functional. Summed up:
(§2)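 Disc diffusion on Candida albicans strains 1 and 2 (yeast suspension), Fusarium oxysporum strains 1 and 2 and Mucor sp. (mycelial suspension), spread on YPG or PDA agar. Compound at graded amounts per filter-paper disc, 28 °C for 24 h. MIC taken as the lowest amount giving a 2 mm inhibition zone. Controls: 50% v/v DMSO vehicle, cycloheximide, amphotericin B.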

Experiment [6] concerns Mucor. In words: Antifungal activity against Mucor at 40 ug/disc after 24 hrs by disc diffusion method. The class given is functional. Summed up:
as §1

Experiment [7] concerns Fusarium oxysporum. As to the kind of experiment: Antifungal activity against Fusarium oxysporum 1 at 100 ug/disc after 24 hrs by disc diffusion method. It counts as functional. The following applies: read-out: IZ. Summed up: as §1
The subject of experiment [8] is Fusarium oxysporum. As to the kind of experiment: Antifungal activity against Fusarium oxysporum 2 at 60 ug/disc after 24 hrs by disc diffusion method. The class given is functional. Particulars: for zone of inhibition at 60 µg/disc: read-out: IZ. Put shortly:
as §1

Experiment [9] deals with Mucor. In words: Antifungal activity against Mucor at 60 ug/disc after 24 hrs by disc diffusion method. The class given is functional. Put shortly:
as §1

In experiment [10] the test system is Candida albicans. In words: Antifungal activity against Candida albicans 1 at 40 ug/disc after 24 hrs by disc diffusion method. The class given is functional. The following applies: for zone of inhibition at 40 µg/disc: read-out: IZ. Summed up:
as §1

Experiment [11] relates to Fusarium oxysporum. In words: Antifungal activity against Fusarium oxysporum 1 at 40 ug/disc after 24 hrs by disc diffusion method. It counts as functional. Put shortly:
as §1

For experiment [12], the system named is Candida albicans. As to the kind of experiment: Antifungal activity against Candida albicans 1 at 60 ug/disc after 24 hrs by disc diffusion method. The class given is functional. Particulars: read-out: IZ. Put shortly: as §1
Experiment [13] relates to Fusarium oxysporum. As to the kind of experiment: Antifungal activity against Fusarium oxysporum 2 after 24 hrs by disc diffusion method. It counts as functional. Put shortly: as §2
In experiment [14] the test system is Candida albicans. In words: Antifungal activity against Candida albicans 2 at 40 ug/disc after 24 hrs by disc diffusion method. The following applies: for zone of inhibition at 40 µg/disc: read-out: IZ. It counts as functional. Summed up: as §1
For experiment [15], the system named is Fusarium oxysporum. As to the kind of experiment: Antifungal activity against Fusarium oxysporum 1 after 24 hrs by disc diffusion method. It counts as functional. Put shortly:
as §2

Experiment [16] concerns Fusarium oxysporum. As to the kind of experiment: Antifungal activity against Fusarium oxysporum 2 at 40 ug/disc after 24 hrs by disc diffusion method. The class given is functional. Put shortly:
as §1

Experiment [17] concerns Benjaminiella poitrasii. In words: Inhibition of yeast hypha transition at 20 ug/mL after 4 hrs.
Experiment [18] relates to Candida albicans. In words: Antifungal activity against Candida albicans 1 at 100 ug/disc after 24 hrs by disc diffusion method. It counts as functional. Particulars: read-out: IZ. Summed up: as §1
Experiment [19] has as its system Candida albicans. In words: Antifungal activity against Candida albicans 2 after 24 hrs by disc diffusion method. It counts as functional. Put shortly: as §2
Experiment [20] deals with Candida albicans. In words: Antifungal activity against Candida albicans 2 at 100 ug/disc after 24 hrs by disc diffusion method. It counts as functional. The following applies: read-out: IZ. Summed up: as §1
Experiment [21] concerns Fusarium oxysporum. In words: Antifungal activity against Fusarium oxysporum 2 at 100 ug/disc after 24 hrs by disc diffusion method. It counts as functional. Particulars: read-out: IZ. Put shortly:
as §1

Activity calls are given as the source filed them. The rule behind the calls is not given here.

For `N#Cc1c(N)nc2c(c1-c1cccc(NC(=O)CCN3CCOCC3)c1)C(=O)CCC2`, the zone of inhibition at 60 µg/disc in the experiment with Fusarium oxysporum [1] turned out to be 3 mm; with Candida albicans [2] it was 2 mm; with Fusarium oxysporum [8], 3 mm; in the experiment with Candida albicans [12], 2 mm. For the same molecule, the result in the experiment with Mucor [3], in the experiment with Mucor [6] and in the experiment on Mucor [9] was inactive. Besides, the inhibition in the experiment on Benjaminiella poitrasii [4] was found to be 61%. The MIC against Candida albicans [5], with Fusarium oxysporum [13], against Fusarium oxysporum [15] and against Candida albicans [19] was 40 µg/disc throughout. Also, the zone of inhibition at 100 µg/disc in the experiment with Fusarium oxysporum [7] amounted to 5 mm; with Candida albicans [18], 7 mm; in the experiment with Candida albicans [20], 7 mm; in the experiment on Fusarium oxysporum [21], 5 mm. Besides, the zone of inhibition at 40 µg/disc in the experiment with Candida albicans [10], in the experiment on Fusarium oxysporum [11] (read-out: IZ), in the experiment with Candida albicans [14] and with Fusarium oxysporum [16] (read-out: IZ) was 2 mm throughout. This molecule also returned an inhibition at 20 µg/mL in the experiment with Benjaminiella poitrasii [17] of 95%.

As for `N#Cc1c(N)nc2c(c1-c1cccc(NC(=O)Nc3cccc(-c4c(C#N)c(N)nc5c4C(=O)CCC5)c3)c1)C(=O)CCC2`, the zone of inhibition at 60 µg/disc in the experiment on Fusarium oxysporum [1] was found to be 2 mm; with Candida albicans [2] it was 3 mm; with Fusarium oxysporum [8], 2 mm; in the experiment on Candida albicans [12], 3 mm. In addition, the result in the experiment with Mucor [3], in the experiment on Mucor [6], in the experiment with Mucor [9], in the experiment on Fusarium oxysporum [11] and in the experiment with Fusarium oxysporum [16] was inactive. The inhibition with Benjaminiella poitrasii [4] is 91%. Besides, the MIC against Candida albicans [5] is 40 µg/disc; in the experiment with Fusarium oxysporum [13], 60 µg/disc; in the experiment on Fusarium oxysporum [15] it was 60 µg/disc; with Candida albicans [19] it was 40 µg/disc. The zone of inhibition at 100 µg/disc in the experiment with Fusarium oxysporum [7] is 6 mm; with Candida albicans [18] it was 7 mm; in the experiment with Candida albicans [20], 7 mm; in the experiment with Fusarium oxysporum [21] it was 6 mm. For the same molecule, the zone of inhibition at 40 µg/disc with Candida albicans [10] and in the experiment on Candida albicans [14] was 3 mm throughout. The molecule also had an inhibition at 20 µg/mL in the experiment on Benjaminiella poitrasii [17] of 95%.

On to `COc1ccc(NC(=O)Nc2cccc(-c3c(C#N)c(N)nc4c3C(=O)CCC4)c2)cc1`, for which the outcome with Fusarium oxysporum [1], in the experiment on Mucor [3], in the experiment on Mucor [6], with Fusarium oxysporum [8], with Mucor [9] and in the experiment on Fusarium oxysporum [11] was inactive. Moreover, in the experiment on Fusarium oxysporum [16], the result was inactive. In addition, the zone of inhibition at 60 µg/disc in the experiment on Candida albicans [2] and in the experiment with Candida albicans [12] was 3 mm in each case. This molecule returned an inhibition in the experiment on Benjaminiella poitrasii [4] of 71%. For the same molecule, the MIC against Candida albicans [5] stood at 40 µg/disc; in the experiment on Fusarium oxysporum [13], 100 µg/disc; against Fusarium oxysporum [15] it was 100 µg/disc; against Candida albicans [19] it was 40 µg/disc. The zone of inhibition at 100 µg/disc in the experiment on Fusarium oxysporum [7] is 2 mm; in the experiment with Candida albicans [18] it was 6 mm; with Candida albicans [20], 6 mm; with Fusarium oxysporum [21] it was 2 mm. The zone of inhibition at 40 µg/disc in the experiment on Candida albicans [10] and in the experiment on Candida albicans [14] was 2 mm each time. In the experiment on Benjaminiella poitrasii [17], this molecule displayed an inhibition at 20 µg/mL of 95%.

For the molecule `Cc1ccc(-c2c(C(N)=O)c(N)nc3c2C(=O)CCC3)cc1`, the result in the experiment with Fusarium oxysporum [1], with Mucor [3], with Mucor [6], in the experiment on Mucor [9], in the experiment on Candida albicans [10] and in the experiment with Fusarium oxysporum [11] was inactive. Further, the result with Candida albicans [14] and in the experiment on Fusarium oxysporum [16] was inactive. In addition, the zone of inhibition at 60 µg/disc with Candida albicans [2], in the experiment on Fusarium oxysporum [8] and in the experiment with Candida albicans [12] was 2 mm each time. The molecule further came in with an inhibition in the experiment with Benjaminiella poitrasii [4] of 66%. The MIC in the experiment on Candida albicans [5] is 60 µg/disc; in the experiment with Fusarium oxysporum [13] it was 100 µg/disc; in the experiment with Fusarium oxysporum [15], 100 µg/disc; against Candida albicans [19] it was 60 µg/disc. The zone of inhibition at 100 µg/disc in the experiment with Fusarium oxysporum [7], in the experiment with Candida albicans [18], in the experiment with Candida albicans [20] and with Fusarium oxysporum [21] was 4 mm throughout. For the same molecule, testing at 20 µg/mL in the experiment on Benjaminiella poitrasii [17] gave an inhibition of 95%.
